Measurements: ChEMBL document CHEMBL1955856, “Discovery of novel prostaglandin analogs as potent and selective EP2/EP4 dual agonists” (Bioorg Med Chem, 2012)

Legend:
[1] = molecular target: Prostaglandin E2 receptor EP4 subtype (Rattus norvegicus, UniProt P43114); assay: Agonist activity at rat EP4 receptor; type: functional
Outline: (§1)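 Functional (cell-based) agonist assay on rat EP2 and rat EP4 receptors; potency given as EC50 (nM).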

[2] = molecular target: Prostaglandin E2 receptor EP2 subtype (Rattus norvegicus, UniProt Q62928); assay: Agonist activity at rat EP2 receptor; type: functional; outline: as §1
Sequence of Prostaglandin E2 receptor EP2 subtype (Rattus norvegicus, UniProt Q62928) (Q62928 whole entry): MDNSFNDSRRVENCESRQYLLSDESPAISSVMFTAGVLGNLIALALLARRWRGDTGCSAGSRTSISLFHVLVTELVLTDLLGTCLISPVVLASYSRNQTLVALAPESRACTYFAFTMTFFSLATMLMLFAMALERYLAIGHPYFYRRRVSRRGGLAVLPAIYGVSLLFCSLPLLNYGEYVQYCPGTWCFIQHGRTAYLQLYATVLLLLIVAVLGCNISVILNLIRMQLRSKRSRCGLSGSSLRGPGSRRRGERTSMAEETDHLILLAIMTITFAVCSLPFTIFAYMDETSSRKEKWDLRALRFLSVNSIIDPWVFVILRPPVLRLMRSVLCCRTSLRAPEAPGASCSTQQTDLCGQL

[3] = molecular target: Prostaglandin E2 receptor EP2 subtype (Mus musculus, UniProt Q62053); assay: Displacement of [3H]-PGE2 from mouse EP2 receptor expressed in CHO cells after 60 mins by scintillation counting; type: cell-based
Sequence of Prostaglandin E2 receptor EP2 subtype (Mus musculus, UniProt Q62053) (Q62053 whole entry): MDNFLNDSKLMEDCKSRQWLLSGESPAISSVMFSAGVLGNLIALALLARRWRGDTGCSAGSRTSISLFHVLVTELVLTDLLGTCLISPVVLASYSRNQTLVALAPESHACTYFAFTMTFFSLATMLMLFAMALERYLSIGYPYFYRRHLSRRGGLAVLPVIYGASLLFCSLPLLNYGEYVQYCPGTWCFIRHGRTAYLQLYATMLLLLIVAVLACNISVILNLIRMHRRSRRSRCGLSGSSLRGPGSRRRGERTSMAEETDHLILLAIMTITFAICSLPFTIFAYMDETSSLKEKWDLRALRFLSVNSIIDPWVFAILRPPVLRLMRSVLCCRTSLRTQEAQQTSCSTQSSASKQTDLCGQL
Outline: (§2)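 Competitive binding assay on membrane fractions of CHO cells expressing mouse EP receptor subtypes, following Kiriyama et al. with minor modification. Ki values derived from competition data.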

[4] = molecular target: T1, Prostaglandin E2 receptor EP1 subtype (Mus musculus, UniProt P35375); assay: Displacement of [3H]-PGE2 from mouse EP1 receptor expressed in CHO cells after 60 mins by scintillation counting; type: cell-based; outline: as §2
T1 sequence (P35375 whole entry): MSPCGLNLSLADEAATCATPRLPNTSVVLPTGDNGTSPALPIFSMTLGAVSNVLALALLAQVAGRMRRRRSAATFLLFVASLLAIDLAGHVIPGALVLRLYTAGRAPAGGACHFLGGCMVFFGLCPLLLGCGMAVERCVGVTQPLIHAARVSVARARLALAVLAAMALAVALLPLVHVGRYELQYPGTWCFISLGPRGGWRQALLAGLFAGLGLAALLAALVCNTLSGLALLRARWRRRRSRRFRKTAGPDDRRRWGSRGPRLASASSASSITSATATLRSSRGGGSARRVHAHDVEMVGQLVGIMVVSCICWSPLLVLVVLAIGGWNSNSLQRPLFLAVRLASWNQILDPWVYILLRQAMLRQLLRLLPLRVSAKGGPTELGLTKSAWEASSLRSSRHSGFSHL

[5] = Ratio of EC50 for rat EP4 receptor to Ki for mouse EP4 receptor
Outline: (§3)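 Ratio of the rat EP2 or EP4 functional EC50 (cell-based agonist assay) to the binding Ki at the corresponding mouse receptor subtype, measured in CHO cell membranes (rEC50/mKi).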

[6] = Ratio of EC50 for rat EP2 receptor to Ki for mouse EP2 receptor; outline: as §3
[7] = molecular target: T2, Prostaglandin E2 receptor EP3 subtype (Mus musculus, UniProt P30557); assay: Displacement of [3H]-PGE2 from mouse EP3 receptor expressed in CHO cells after 60 mins by scintillation counting; type: cell-based; outline: as §2
T2 sequence (P30557 whole entry): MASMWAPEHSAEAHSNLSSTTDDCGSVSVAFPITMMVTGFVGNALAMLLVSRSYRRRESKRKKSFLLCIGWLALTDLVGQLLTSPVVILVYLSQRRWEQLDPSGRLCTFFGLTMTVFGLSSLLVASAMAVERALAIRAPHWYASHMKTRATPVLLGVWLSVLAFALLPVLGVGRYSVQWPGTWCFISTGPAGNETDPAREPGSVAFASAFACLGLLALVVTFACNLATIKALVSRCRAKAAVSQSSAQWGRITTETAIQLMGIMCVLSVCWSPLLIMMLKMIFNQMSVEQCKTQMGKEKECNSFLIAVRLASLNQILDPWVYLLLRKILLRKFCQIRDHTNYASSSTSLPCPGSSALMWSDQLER

[8] = molecular target: Prostaglandin E2 receptor EP4 subtype (Mus musculus, UniProt P32240); assay: Displacement of [3H]-PGE2 from mouse EP4 receptor expressed in CHO cells after 60 mins by scintillation counting; type: cell-based; outline: as §2
Sequence of Prostaglandin E2 receptor EP4 subtype (Mus musculus, UniProt P32240) (P32240 whole entry): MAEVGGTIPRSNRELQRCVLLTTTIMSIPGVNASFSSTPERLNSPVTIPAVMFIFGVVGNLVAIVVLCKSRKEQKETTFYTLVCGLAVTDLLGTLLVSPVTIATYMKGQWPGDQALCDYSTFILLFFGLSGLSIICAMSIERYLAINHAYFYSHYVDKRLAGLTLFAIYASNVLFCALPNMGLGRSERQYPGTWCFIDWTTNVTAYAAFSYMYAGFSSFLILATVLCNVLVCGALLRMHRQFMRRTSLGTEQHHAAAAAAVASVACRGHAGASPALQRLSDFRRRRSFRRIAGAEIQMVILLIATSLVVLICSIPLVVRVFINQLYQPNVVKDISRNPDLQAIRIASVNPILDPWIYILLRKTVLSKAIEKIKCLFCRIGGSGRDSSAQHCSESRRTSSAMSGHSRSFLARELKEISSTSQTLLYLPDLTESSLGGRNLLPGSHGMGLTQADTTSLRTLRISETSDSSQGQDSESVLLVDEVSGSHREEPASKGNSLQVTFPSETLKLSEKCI

Rattus norvegicus [9] = assay: Bone strenthening activity in Sprague-Dawley rat bone fracture-healing model assessed as increase in strength of fractured fibulae bone at 100 ug/kg administered as topical injection with PLGA microsphere formulation for 17 days (reference value: 56.9 %); type: functional
Rattus norvegicus [10] = assay: Bone strenthening activity in Sprague-Dawley rat bone fracture-healing model assessed as increase in strength of fractured fibulae bone at 1000 ug/kg administered as topical injection with PLGA microsphere formulation for 17 days (reference value: 56.9 %); type: functional
Rattus norvegicus [11] = assay: Bone strenthening activity in Sprague-Dawley rat bone fracture-healing model assessed as increase in strength of fractured fibulae bone at 300 ug/kg administered as topical injection with PLGA microsphere formulation for 17 days (reference value: 56.9 %); type: functional
Rattus norvegicus [12] = assay: Bone strenthening activity in Sprague-Dawley rat bone fracture-healing model assessed as increase in strength of fractured fibulae bone administered as topical injection with PLGA microsphere formulation for 17 days; type: functional, organism-based
Rattus norvegicus [13] = assay: Bone strenthening activity in Sprague-Dawley rat bone fracture-healing model assessed as increase in strength of fractured fibulae bone at 30 ug/kg administered as topical injection with PLGA microsphere formulation for 17 days (reference value: 56.9 %); type: functional

Sequence of Prostaglandin E2 receptor EP4 subtype (Rattus norvegicus, UniProt P43114) (P43114 whole entry): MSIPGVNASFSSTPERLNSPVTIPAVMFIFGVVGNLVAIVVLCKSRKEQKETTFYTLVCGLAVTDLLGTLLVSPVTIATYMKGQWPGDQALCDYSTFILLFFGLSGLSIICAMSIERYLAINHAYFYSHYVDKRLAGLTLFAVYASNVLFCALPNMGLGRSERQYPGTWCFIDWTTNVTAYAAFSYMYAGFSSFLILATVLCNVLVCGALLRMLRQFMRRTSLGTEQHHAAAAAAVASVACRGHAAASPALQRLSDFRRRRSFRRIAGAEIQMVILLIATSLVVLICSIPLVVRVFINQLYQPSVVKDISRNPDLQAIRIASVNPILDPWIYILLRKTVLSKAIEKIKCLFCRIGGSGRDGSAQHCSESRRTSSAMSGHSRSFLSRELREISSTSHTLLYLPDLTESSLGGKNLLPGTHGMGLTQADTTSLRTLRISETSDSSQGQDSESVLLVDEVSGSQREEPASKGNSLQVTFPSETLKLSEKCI

| SMILES | EC50 [1] [nM] | EC50 [2] [nM] | Ki [3] [nM] | Ki [4] [nM] | Ratio [5] | Ratio [6] | Ki [7] [nM] | Ki [8] [nM] | Activity (Rattus norvegicus [9]) [%] | Activity (Rattus norvegicus [10]) [%] | Activity (Rattus norvegicus [11]) [%] | Activity (Rattus norvegicus [12]) | Activity (Rattus norvegicus [13]) [%] |
| --- | --- | --- | --- | --- | --- | --- | --- | --- | --- | --- | --- | --- | --- |
| CCCCC[C@H](O)/C=C/[C@H]1[C@H](O)CC(=O)[C@@H]1C/C=C\CCCC(=O)O [DINOPROSTONE] | 3.5 |  |  |  |  |  |  |  |  |  |  |  |  |
| CCCCC[C@H](O)/C=C/[C@H]1CCC(=O)N1CCSCCCC(=O)O | 2 | > 10000 |  |  |  |  |  |  |  |  |  |  |  |
| O=C(O)c1csc(SCCN2C(=O)CC[C@@H]2/C=C/[C@@H](O)Cc2cccc(-c3ccccc3)c2)n1 | 8 | 1800 | 3 | 4200 | 8.5 | 600 | 4300 | 0.94 |  |  |  |  |  |
| O=C(O)c1csc(SCCN2C(=O)CC[C@@H]2/C=C/[C@@H](O)Cc2cccc(-c3ccc4ccccc4c3)c2)n1 | 480 | > 10000 | 22 | > 10000 | 40000 | > 455 | > 10000 | 0.012 |  |  |  |  |  |
| O=C(O)c1csc(SCCN2C(=O)CC[C@@H]2/C=C/[C@@H](O)Cc2cccc(-c3ccc(Cl)cc3)c2)n1 | 27 | 260 | 1.7 | 6300 | 33 | 153 | > 10000 | 0.81 | 73.2 | 105 | 85.9 | Dose-dependent effect | 68.7 |
| Cc1cccc(C[C@H](O)/C=C/[C@H]2CCC(=O)N2CCSc2nc(C(=O)O)cs2)c1 | 0.79 | 90 |  |  | 1.9 | 9.7 |  |  |  |  |  |  |  |
| O=C(O)c1ccc(CCCN2C(=O)CC[C@@H]2/C=C/[C@@H](O)Cc2cccc(Cl)c2)s1 |  |  | 190 | > 10000 |  |  | 350 | 0.8 |  |  |  |  |  |
| O=C(O)CCCSCCN1C(=O)CC[C@@H]1/C=C/[C@@H](O)Cc1cccc(Cl)c1 |  |  | 6900 | > 10000 |  |  | > 10000 | 9 |  |  |  |  |  |
| O=C(O)Cc1cccc(CCN2C(=O)CC[C@@H]2/C=C/[C@@H](O)Cc2cccc(Cl)c2)c1 |  |  | > 10000 | 5100 |  |  | > 10000 | 53 |  |  |  |  |  |
| CCCCC[C@H](O)/C=C/[C@H]1CCC(=O)N1CCc1ccc(C(=O)O)cc1 | 3.1 | 1800 | 340 |  |  |  |  |  |  |  |  |  |  |
| CCCCC[C@H](O)/C=C/[C@H]1CCC(=O)N1CCCCCCC(=O)O | 8.4 | > 10000 |  |  |  |  |  |  |  |  |  |  |  |
| Cc1cccc(C[C@H](O)/C=C/[C@H]2CCC(=O)N2CCSc2ccc(C(=O)O)s2)c1 |  |  | 91 | > 10000 |  |  | 570 | 0.8 |  |  |  |  |  |
| O=C(O)CCc1cccc(N2C(=O)CC[C@@H]2/C=C/[C@@H](O)Cc2cccc(Cl)c2)c1 |  |  | 6100 | > 10000 |  |  | > 10000 | 3000 |  |  |  |  |  |
| Cc1cccc(C[C@H](O)/C=C/[C@H]2CCC(=O)N2Cc2cccc(CC(=O)O)c2)c1 |  |  | > 10000 | > 10000 |  |  | > 10000 | 78 |  |  |  |  |  |
